The text below walks through data of ChEMBL document CHEMBL3259596, “Lactam and oxazolidinone derived potent 5-hydroxytryptamine 6 receptor antagonists” (Bioorg Med Chem Lett, 2014).

The structures appear in SMILES notation. Some results are limits rather than exact numbers.

The target of data set [1] is T1, 5-hydroxytryptamine receptor 6 (Homo sapiens, UniProt P50406). The experiment in a line: Displacement of [3H]LSD from human recombinant 5-HT6 receptor expressed in CHO-K1 cell membrane after 3 hrs by liquid scintillation counting analysis. Format: cell membranes. The method, boiled down:
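Membranes from CHO-K1 cells stably expressing human 5-HT6, 1.75 µg protein, preincubated with scintillation beads 30 min at 4 °C. Buffer was 50 mM Tris-HCl pH 7.4, 4 mM CaCl2, saponin, 0.1% ascorbic acid. Incubated 3 h at room temperature with 4 nM [3H]LSD (Kd 2.3 nM) over half-log dilutions. Nonspecific binding defined with 10 µM serotonin. IC50 from variable-slope fit, Ki by Cheng-Prusoff, mean of three experiments.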

Data set [2] has as its target T1, 5-hydroxytryptamine receptor 6. The experiment in a line: Antagonist activity at human 5-HT6 receptor assessed as inhibition of 5-HT-induced cAMP level treated for 10 mins prior to 5-HT challenge for 30 mins by homogeneous time-resolved fluorescent assay. The format is functional. (In general: cAMP levels reflect the balance of adenylyl cyclase and phosphodiesterase activity.)

Data set [3] addresses 5-hydroxytryptamine receptor 2A (Homo sapiens, UniProt P28223). The data set is described as follows: Binding affinity to 5-HT2A receptor (unknown origin).
Data set [4] addresses 5-hydroxytryptamine receptor 2B (Homo sapiens, UniProt P41595). The experiment in a line: Binding affinity to 5-HT2B receptor (unknown origin).
For data set [5], the target named is T2, 5-hydroxytryptamine receptor 2C (Homo sapiens, UniProt P28335).
T2 sequence (P28335 whole entry): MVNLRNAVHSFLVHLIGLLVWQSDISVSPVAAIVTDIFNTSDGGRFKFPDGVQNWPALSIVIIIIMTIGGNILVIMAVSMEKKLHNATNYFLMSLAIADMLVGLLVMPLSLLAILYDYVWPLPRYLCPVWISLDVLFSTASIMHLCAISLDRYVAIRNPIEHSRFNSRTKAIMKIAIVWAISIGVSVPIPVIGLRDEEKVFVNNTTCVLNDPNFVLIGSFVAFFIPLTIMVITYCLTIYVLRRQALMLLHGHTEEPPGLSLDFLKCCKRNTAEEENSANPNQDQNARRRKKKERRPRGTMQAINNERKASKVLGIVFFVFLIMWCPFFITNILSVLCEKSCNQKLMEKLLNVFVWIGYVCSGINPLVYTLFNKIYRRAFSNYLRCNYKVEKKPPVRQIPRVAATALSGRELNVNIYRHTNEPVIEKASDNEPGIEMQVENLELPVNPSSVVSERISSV
The data set is described as follows: Binding affinity to 5-HT2C receptor (unknown origin).

The test system of data set [6] is Brain. The experiment in a line: Drug uptake in rat brain at 5 mg/kg, po after 6 hrs. Format: ADME, organism-based. The arrangement: dose 5 mg/kg, route oral. The note with it: in vivo. The method, boiled down: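 Rats dosed orally at 5 mg/kg. Compound measured in brain 6 h after dosing.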

T1 sequence (P50406 whole entry): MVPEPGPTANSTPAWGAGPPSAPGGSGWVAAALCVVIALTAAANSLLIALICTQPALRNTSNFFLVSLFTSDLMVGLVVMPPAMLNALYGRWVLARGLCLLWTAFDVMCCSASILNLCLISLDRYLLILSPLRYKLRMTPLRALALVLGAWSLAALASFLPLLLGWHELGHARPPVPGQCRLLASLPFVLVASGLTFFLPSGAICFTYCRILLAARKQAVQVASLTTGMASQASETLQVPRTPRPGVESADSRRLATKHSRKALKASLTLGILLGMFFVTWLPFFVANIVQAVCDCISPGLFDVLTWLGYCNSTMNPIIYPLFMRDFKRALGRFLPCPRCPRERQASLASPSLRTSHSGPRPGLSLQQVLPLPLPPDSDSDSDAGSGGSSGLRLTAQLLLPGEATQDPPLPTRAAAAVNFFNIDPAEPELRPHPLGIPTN
Chain of 5-hydroxytryptamine receptor 2A (P28223 whole entry): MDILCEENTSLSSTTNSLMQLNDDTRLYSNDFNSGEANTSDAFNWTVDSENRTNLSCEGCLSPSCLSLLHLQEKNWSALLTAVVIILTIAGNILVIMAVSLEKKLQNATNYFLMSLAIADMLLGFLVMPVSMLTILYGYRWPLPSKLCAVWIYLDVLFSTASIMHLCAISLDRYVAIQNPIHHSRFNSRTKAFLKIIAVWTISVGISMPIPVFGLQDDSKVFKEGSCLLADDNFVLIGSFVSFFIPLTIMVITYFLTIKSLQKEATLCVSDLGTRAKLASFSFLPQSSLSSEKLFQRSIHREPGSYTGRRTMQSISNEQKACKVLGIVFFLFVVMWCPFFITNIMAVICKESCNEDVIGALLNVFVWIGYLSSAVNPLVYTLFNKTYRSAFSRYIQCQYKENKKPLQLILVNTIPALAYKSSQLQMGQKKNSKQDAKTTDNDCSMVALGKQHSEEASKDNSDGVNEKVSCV
Chain of 5-hydroxytryptamine receptor 2B (P41595 whole entry): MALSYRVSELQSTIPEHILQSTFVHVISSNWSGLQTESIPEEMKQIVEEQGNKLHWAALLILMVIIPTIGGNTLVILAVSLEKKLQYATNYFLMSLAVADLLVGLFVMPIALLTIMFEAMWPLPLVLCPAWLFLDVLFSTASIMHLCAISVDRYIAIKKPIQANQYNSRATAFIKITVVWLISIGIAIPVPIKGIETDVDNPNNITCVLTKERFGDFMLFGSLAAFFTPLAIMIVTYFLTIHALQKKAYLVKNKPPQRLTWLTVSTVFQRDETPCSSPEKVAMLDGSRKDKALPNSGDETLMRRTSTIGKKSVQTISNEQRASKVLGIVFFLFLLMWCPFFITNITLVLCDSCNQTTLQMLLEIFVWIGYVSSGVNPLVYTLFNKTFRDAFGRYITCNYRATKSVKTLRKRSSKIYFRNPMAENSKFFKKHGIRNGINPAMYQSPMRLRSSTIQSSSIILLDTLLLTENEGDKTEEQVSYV

As usually defined, the Ki is the equilibrium dissociation constant of an inhibitor or competing ligand from its target. Regarding `O=C1CC(c2ccccc2Cl)CN1c1ccc2c(c1)CCNCC2` (racemic), the Ki in data set [1] amounted to 100 nM.
`O=C1CSC2(C(=O)Nc3ccccc32)N1c1ccccc1` (racemic): in data set [1], the Ki was 5700 nM.
Same read-out and setting: the figure for `COc1cc(OC)cc(N2C(=O)CSC23C(=O)Nc2ccccc23)c1` (racemic) is 88 nM; for `O=C1CC(c2ccccc2)CN1c1cccc(C2CCNCC2)c1` (racemic) it is 70 nM; for `CN1CCN(c2ncc(N3CC(c4ccccc4)CC3=O)s2)CC1` (racemic) it is > 30000 nM.
Still for that read-out and setting: the figure for `O=C1CC(c2ccccc2)CN1c1cncc(N2CCNCC2)c1` (racemic) is 4100 nM; for `Clc1ccccc1C1CCN(c2ccc3c(c2)CCNCC3)C1` (racemic) it is 650 nM.
Same read-out and setting: to `O=C1CC(c2ccccc2)CN1c1cccc(N2CCNCC2)n1` (racemic) belongs 48 nM.
`O=C1OC(c2cccc(Cl)c2)CN1c1ccc2c(c1)CCNCC2` (racemic): the Ki in data set [1] is 10 nM.
Consider `O=C1OC(c2ccccc2Cl)CN1c1ccc(N2CCNCC2)cc1` (racemic), for which the Ki in data set [1] stood at 1900 nM.
Consider `O=C1CC(c2ccccc2)CN1c1ccc2c(c1)CNCC2` (racemic), for which the Ki in data set [1] was found to be 140 nM.
Still for that read-out and setting: the figure for `O=C1CC(c2ccccc2)CN1c1cnc2c(N3CCCNCC3)cccc2c1` (racemic) is 10 nM.
Take `O=C1CCCN1c1cnc2c(N3CCNCC3)cccc2c1`: in data set [1], the Ki was determined as 4900 nM.
For orientation: IC50 means the concentration at which inhibition is half-maximal. Turning to `O=C1CC(c2ccccc2)CN1c1cnc2c(N3CCNCC3)cccc2c1` (racemic), the Ki in data set [1] amounted to 2.6 nM. For the same compound, the IC50 in data set [2] is 15 nM.
In the case of `COc1ccccc1C1CN(c2ccc3c(c2)CCNCC3)C(=O)O1` (racemic), the Ki in data set [1] was found to be 87 nM.
On the same count and under the same terms, the figure for `O=C1CC(c2ccccc2)CN1c1ccc2c(N3CCNCC3)ccnc2c1` (racemic) is 55 nM.
The same measure, in the same setting: to `O=C1OC(c2ccccc2Cl)CN1c1ccc2c(c1)CNCC2` (racemic) belongs 150 nM; to `O=C1CC(c2ccccc2)CN1c1ccc2c(c1)CCNCC2` (racemic), 54 nM.
As for `O=C1OC(c2ccccc2Cl)CN1c1cccc(OC2CCNCC2)c1` (racemic), in data set [1], the Ki came out at 240 nM.
`O=C1OC(c2ccccc2Cl)CN1c1ccc2c(c1)CCNCC2` (racemic): the Ki in data set [1] turned out to be 47 nM.
On the same count and under the same terms, the figure for `O=C1OC(c2ccccc2Cl)CN1c1ccc2c(c1)CCNC2` (racemic) is 330 nM; for `O=C1OC(c2ccccc2)CN1c1ccc2c(c1)CCNCC2` (racemic) it is 16 nM.
For `O=C1OC(c2ccccc2Cl)CN1c1cccc(N2CCNCC2)c1` (racemic), the Ki in data set [1] was determined as 140 nM.
On to `O=C1CC(c2ccccc2)CN1c1cnc2c(N3CCNCC3)cccc2c1` (single isomer, unassigned; enantiomer 1), for which, in data set [2], the IC50 is 8 nM. The Ki is 3100 nM in data set [3], > 30000 nM in data set [4] and > 30000 nM in data set [5]. Further, the Drug uptake result in data set [6] is given as “Active”.
For `O=C1CC(c2ccccc2)CN1c1cccc(N2CCNCC2)c1` (racemic), in data set [1], the Ki is 84 nM.
The same measure, in the same setting: the figure for `O=C1CC(c2ccccc2)CN1c1ccc2c(c1)CCCNC2` (racemic) is 1200 nM; for `O=C1OC(c2ccccc2F)CN1c1ccc2c(c1)CCNCC2` (racemic) it is 15 nM.
